{"source": "ChEMBL document CHEMBL2331541", "about": "“Small molecule antivirulents targeting the iron-regulated heme oxygenase (HemO) of P. aeruginosa” (J Med Chem, 2013)", "key": {"Pseudomonas aeruginosa [1]": {"test_system": "Pseudomonas aeruginosa", "test": "Antimicrobial activity against Pseudomonas aeruginosa PAO1", "type": "functional", "outline": "(§1)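 Strains grown from single colony 8 h at 37 °C in LB, diluted to OD600 0.05, incubated in LB alone or with 250−1500 μM compound. OD600 read at 6, 12 and 24 h, blank with matching inhibitor concentration subtracted. MIC50 averaged from three separate experiments.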"}, "[2]": {"test": "Binding affinity to Pseudomonas aeruginosa apo Heme oxygenase expressed in Escherichia coli BL21(DE3) assessed as decrease in tryptophan fluorescence", "outline": "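Apo-HemO held at 1 μM in 20 mM Tris-HCl (pH 7.5), titrated with inhibitor 0.05−500 μM. Excitation 295 nm, emission scanned 300−500 nm; fluorescence decrease at 330 nm used in 1/ΔA vs 1/[I] reciprocal plot, slope giving KD. Mean of three separate experiments.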"}, "Pseudomonas aeruginosa [3]": {"test_system": "Pseudomonas aeruginosa", "test": "Antimicrobial activity against Pseudomonas aeruginosa FRD1", "type": "functional", "outline": "as §1"}, "Pseudomonas aeruginosa [4]": {"test_system": "Pseudomonas aeruginosa", "test": "Antimicrobial activity against Pseudomonas aeruginosa WR5", "type": "functional", "outline": "as §1"}, "Pseudomonas aeruginosa [5]": {"test_system": "Pseudomonas aeruginosa", "test": "Antimicrobial activity against Pseudomonas aeruginosa PAO1 infected in Caenorhabditis elegans glp-4(bn2) assessed as increase in host lifespan at 250 ug/ml", "type": "functional, organism-based", "outline": "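Synchronized glp-4(bn2) young adults (30) exposed 12 h to P. aeruginosa PAO1 lawn on PGS agar (peptone, NaCl, glucose, 0.15 M sorbitol), washed in M9, reseeded on E. coli OP50 PGS-agar plates containing inhibitor. Viability scored daily; death taken as no response to touch. Average of three experiments.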"}, "Pseudomonas aeruginosa [6]": {"test_system": "Pseudomonas aeruginosa", "test": "Binding affinity to Pseudomonas aeruginosa apo Heme oxygenase expressed in Escherichia coli BL21(DE3) assessed as shift in specific resonance at 4.2 mM after 2 hrs by chemical shift NMR analysis", "outline": "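15N-labeled apo-HemO at 1.2 mM (50 mM phosphate, 100 mM KCl, 95% H2O/5% D2O) with inhibitor at 0, 0.7, 1.05, 2.1 or 4.2 mM; inhibitor dissolved into protein 2 h at room temperature, centrifuged. 1H−15N TROSY-HSQC at 25 °C; combined shift Δppm = sqrt(ΔδHN² + (0.2·ΔδN)²).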"}, "Pseudomonas aeruginosa [7]": {"test_system": "Pseudomonas aeruginosa", "test": "Binding affinity to Pseudomonas aeruginosa apo Heme oxygenase expressed in Escherichia coli BL21(DE3) after 4 hrs by STD-NMR analysis", "outline": "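STD-NMR at 25 °C, 500 MHz: inhibitor-saturated solution (50 mM sodium phosphate, 100 mM NaCl, D2O, pH 7.4, stood about 4 h, centrifuged) mixed with 3−4 μM HemO; inhibitor about 5 mM by TSP reference. Selective saturation 2 s via 50 ms Gaussian pulses; repeated with 10 s interscan delay. Strongest-saturated proton set to 100%.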"}, "Pseudomonas aeruginosa [8]": {"test_system": "Pseudomonas aeruginosa", "test": "Antimicrobial activity against Pseudomonas aeruginosa PAO1 infected in Caenorhabditis elegans glp-4(bn2) assessed as reduction in CFU at 250 ug/ml by serial dilution method", "type": "functional, organism-based", "outline": "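Infected worms (PAO1, 12 h on PGS agar) moved to E. coli OP50 plates with inhibitor; at 24, 48, 72 and 96 h, 10 live worms washed three times in M9 with 1 mM sodium azide, disrupted with 1.0 mm silicon carbide beads by vortexing 1 min, debris pelleted, lysate serially diluted and plated on PIA for cfu. Uninfected and untreated infected worms as controls.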"}}, "note": "Activity calls are given as the source filed them. The rule behind the calls is not given here.", "data": [{"smiles": "O=C(O)/C=C/C(=O)Nc1ccc(Oc2ccccc2)cc1", "values": [{"measurement": "MIC50", "setting": "Pseudomonas aeruginosa [1]", "result": 1000, "unit": "mg/L"}, {"measurement": "Kd", "setting": "[2]", "result": 29.3, "unit": "µM"}, {"measurement": "MIC50", "setting": "Pseudomonas aeruginosa [3]", "result": 750, "unit": "mg/L"}, {"measurement": "MIC50", "setting": "Pseudomonas aeruginosa [4]", "result": 800, "unit": "mg/L"}]}, {"smiles": "CN(C)c1ccc(/C=N/NC(=N)N)cc1", "values": [{"measurement": "MIC50", "setting": "Pseudomonas aeruginosa [1]", "result": 250, "unit": "mg/L"}, {"measurement": "Kd", "setting": "[2]", "result": 31.2, "unit": "µM"}, {"measurement": "Activity", "setting": "Pseudomonas aeruginosa [5]", "result": "Active"}, {"measurement": "Activity", "setting": "Pseudomonas aeruginosa [6]", "result": "Active"}, {"measurement": "Activity", "setting": "Pseudomonas aeruginosa [7]", "result": "Active"}, {"measurement": "Activity", "setting": "Pseudomonas aeruginosa [8]", "result": "Active"}, {"measurement": "MIC50", "setting": "Pseudomonas aeruginosa [3]", "result": 190, "unit": "mg/L"}, {"measurement": "MIC50", "setting": "Pseudomonas aeruginosa [4]", "result": 210, "unit": "mg/L"}]}, {"smiles": "O=C(O)/C=C/C(=O)Nc1ccc(Nc2ccccc2)cc1", "values": [{"measurement": "MIC50", "setting": "Pseudomonas aeruginosa [1]", "result": 1200, "unit": "mg/L"}, {"measurement": "Kd", "setting": "[2]", "result": 18.4, "unit": "µM"}, {"measurement": "Activity", "setting": "Pseudomonas aeruginosa [5]", "result": "Active"}, {"measurement": "Activity", "setting": "Pseudomonas aeruginosa [6]", "result": "Active"}, {"measurement": "Activity", "setting": "Pseudomonas aeruginosa [7]", "result": "Active"}, {"measurement": "MIC50", "setting": "Pseudomonas aeruginosa [3]", "result": 950, "unit": "mg/L"}, {"measurement": "MIC50", "setting": "Pseudomonas aeruginosa [4]", "result": 1100, "unit": "mg/L"}]}]}
